In brackets after ≈: the same amount, converted by molar mass.
Experiments:
[1] = test system: Mycobacterium tuberculosis; assay: Antimycobacterial activity against Mycobacterium tuberculosis H37Rv ATCC 27294 after 5 days by microplate alamar blue assay; type: functional; details: H37Rv ATCC 27294, 120 h
Procedure, shortened: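 MTB H37Rv (ATCC 27294) in 7H9GC broth, 2-fold serial dilutions from 50 to 0.78 µg/mL. Controls were medium only, inoculum only, and inoculum with 3-5% DMSO. Incubated at 37°C for 5 days. Then 1:1 10× Alamar Blue/10% Tween 80 was added and plates read after a further 24 h at 37°C. Blue scored as no growth, pink as growth.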

[2] = Cytotoxicity against mouse RAW264.7 cells assessed as inhibition of cell viability at 50 ug/ml after 72 hrs by Cell Titer 96 non-radioactive cell proliferation assay; type: cell-based
Procedure, shortened: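 Mouse macrophage RAW264.7 cells exposed to compound at 50 µg/mL for 72 h. Viability was then measured by the MTT-type Cell Titer 96 non-radioactive proliferation assay.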

[3] = test system: RAW264.7; assay: Cytotoxicity against mouse RAW264.7 cells assessed as inhibition of cell viability after 72 hrs by Cell Titer 96 non-radioactive cell proliferation assay; type: cell-based; details: RAW264.7, 72 h
Procedure, shortened: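 MTT-type Cell Titer 96 non-radioactive proliferation assay on mouse macrophage RAW264.7 cells. Viability was read after 72 h of exposure. IC50 values are given as approximate.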

[4] = Selectivity index, ratio of IC50 for mouse RAW264.7 cells to MIC for Mycobacterium tuberculosis H37Rv ATCC 27294; type: toxicity; details: read-out: Selectivity Index

SMILES | MIC99 [1] | inhibition at 72 h, 50 ug/ml [2] | IC50 [3] | selectivity ratio [4]
Cc1cc(S(=O)(=O)N2CCN(c3nc4ccccc4c4ccccc34)CC2)c(C)cc1Cl | 6.25 µg/mL (≈ 13.4 µM) | 34.6% | 72.2 µg/mL (≈ 155 µM) | 11.5
COc1ccc(S(=O)(=O)N2CCN(c3nc4ccccc4c4ccccc34)CC2)cc1 | 6.25 µg/mL (≈ 14.4 µM) | 26.5% | 94.3 µg/mL (≈ 217 µM) | 15.1
O=C(c1ccc([N+](=O)[O-])cc1)N1CCN(c2nc3ccccc3c3ccccc23)CC1 | 50 µg/mL (≈ 121 µM) | – | – | –
O=C(Cc1cccc2ccccc12)N1CCN(c2nc3ccccc3c3ccccc23)CC1 | > 50 µg/mL | – | – | –
O=S(=O)(c1ccc(Br)s1)N1CCN(c2nc3ccccc3c3ccccc23)CC1 | 3.13 µg/mL (≈ 6.41 µM) | 42.2% | 59.3 µg/mL (≈ 121 µM) | –
O=C(CCc1c[nH]c2ccccc12)N1CCN(c2nc3ccccc3c3ccccc23)CC1 | 6.25 µg/mL (≈ 14.4 µM) | 34.6% | 72.2 µg/mL (≈ 166 µM) | 11.5
O=C(c1cccnc1)N1CCN(c2nc3ccccc3c3ccccc23)CC1 | 6.25 µg/mL (≈ 17 µM) | 19.2% | 130 µg/mL (≈ 354 µM) | 20.9
O=C(c1cc([N+](=O)[O-])cc([N+](=O)[O-])c1)N1CCN(c2nc3ccccc3c3ccccc23)CC1 | 25 µg/mL (≈ 54.7 µM) | – | – | –
O=C(c1ccco1)N1CCN(c2nc3ccccc3c3ccccc23)CC1 | 25 µg/mL (≈ 69.9 µM) | – | – | –
O=S(=O)(c1ccc(Br)cc1)N1CCN(c2nc3ccccc3c3ccccc23)CC1 | 3.13 µg/mL (≈ 6.49 µM) | 28.2% | 88.8 µg/mL (≈ 184 µM) | 28.4
O=C(c1ccccc1)N1CCN(c2nc3ccccc3c3ccccc23)CC1 | 3.13 µg/mL (≈ 8.52 µM) | 22.2% | 113 µg/mL (≈ 307 µM) | 36.1
O=[N+]([O-])c1ccc(S(=O)(=O)N2CCN(c3nc4ccccc4c4ccccc34)CC2)cc1 | 50 µg/mL (≈ 111 µM) | – | – | –
CS(=O)(=O)N1CCN(c2nc3ccccc3c3ccccc23)CC1 | 25 µg/mL (≈ 73.2 µM) | – | – | –
O=C(O)c1cccc(C(=O)N2CCN(c3nc4ccccc4c4ccccc34)CC2)n1 | 3.13 µg/mL (≈ 7.59 µM) | 26.5% | 94.3 µg/mL (≈ 229 µM) | 30.2
O=C(/C=C/c1ccccc1)N1CCN(c2nc3ccccc3c3ccccc23)CC1 | 12.5 µg/mL (≈ 31.8 µM) | 22.1% | 113 µg/mL (≈ 287 µM) | 9.04
O=S(=O)(c1ccccc1)N1CCN(c2nc3ccccc3c3ccccc23)CC1 | 6.25 µg/mL (≈ 15.5 µM) | 30.7% | 81.4 µg/mL (≈ 202 µM) | 13
O=S(=O)(c1ccc(F)cc1)N1CCN(c2nc3ccccc3c3ccccc23)CC1 | 6.25 µg/mL (≈ 14.8 µM) | 32.8% | 76.3 µg/mL (≈ 181 µM) | 12.2
O=S(=O)(c1ccc(C(F)(F)F)cc1)N1CCN(c2nc3ccccc3c3ccccc23)CC1 | 25 µg/mL (≈ 53 µM) | – | – | –

SMILES | MIC99 [1] | inhibition at 72 h, 50 ug/ml [2] | IC50 [3] | selectivity ratio [4]
Nc1ccc(C(=O)N2CCN(c3nc4ccccc4c4ccccc34)CC2)cc1 | 50 µg/mL (≈ 131 µM) | – | – | –
CC(C)(C)c1ccc(S(=O)(=O)N2CCN(c3nc4ccccc4c4ccccc34)CC2)cc1 | 1.56 µg/mL (≈ 3.39 µM) | 28.9% | 86.4 µg/mL (≈ 188 µM) | 55.4
O=C(c1ccccn1)N1CCN(c2nc3ccccc3c3ccccc23)CC1 | 3.13 µg/mL (≈ 8.5 µM) | 42.2% | 59.3 µg/mL (≈ 161 µM) | 19
O=C(c1ccc(Cl)cc1)N1CCN(c2nc3ccccc3c3ccccc23)CC1 | 12.5 µg/mL (≈ 31.1 µM) | 26.5% | 94.3 µg/mL (≈ 235 µM) | 7.54
O=S(=O)(c1ccc(Cl)cc1)N1CCN(c2nc3ccccc3c3ccccc23)CC1 | 3.13 µg/mL (≈ 7.15 µM) | 20.9% | 120 µg/mL (≈ 273 µM) | 38.3
O=C(Cc1c[nH]c2ccccc12)N1CCN(c2nc3ccccc3c3ccccc23)CC1 | 25 µg/mL (≈ 59.5 µM) | – | – | –
O=C(c1cccc([N+](=O)[O-])c1)N1CCN(c2nc3ccccc3c3ccccc23)CC1 | 3.13 µg/mL (≈ 7.59 µM) | 34.6% | 72.2 µg/mL (≈ 175 µM) | 23.1
O=C(c1ccncc1)N1CCN(c2nc3ccccc3c3ccccc23)CC1 | 1.56 µg/mL (≈ 4.23 µM) | 27.9% | 89.6 µg/mL (≈ 243 µM) | 57.4
Cc1ccc(S(=O)(=O)N2CCN(c3nc4ccccc4c4ccccc34)CC2)cc1 | > 50 µg/mL | – | – | –
O=C(c1cccs1)N1CCN(c2nc3ccccc3c3ccccc23)CC1 | 50 µg/mL (≈ 134 µM) | – | – | –
N#CCC(=O)N1CCN(c2nc3ccccc3c3ccccc23)CC1 | 25 µg/mL (≈ 75.7 µM) | – | – | –
CC(=O)c1ccc(S(=O)(=O)N2CCN(c3nc4ccccc4c4ccccc34)CC2)cc1 | 25 µg/mL (≈ 56.1 µM) | – | – | –
O=C(CCCc1c[nH]c2ccccc12)N1CCN(c2nc3ccccc3c3ccccc23)CC1 | 1.56 µg/mL (≈ 3.48 µM) | 34.1% | 73.3 µg/mL (≈ 163 µM) | 47
Nc1ccccc1C(=O)N1CCN(c2nc3ccccc3c3ccccc23)CC1 | > 50 µg/mL | – | – | –
Cc1cc(C)c(S(=O)(=O)N2CCN(c3nc4ccccc4c4ccccc34)CC2)c(C)c1 | 12.5 µg/mL (≈ 28.1 µM) | 26.5% | 94.3 µg/mL (≈ 212 µM) | 7.54
NNC(=O)c1ccncc1 [ISONIAZID] | 0.1 µg/mL (≈ 0.729 µM) | – | – | –
NC(=O)c1cnccn1 [PYRAZINAMIDE] | 6.25 µg/mL (≈ 50.8 µM) | – | – | –
CO[C@H]1/C=C/O[C@@]2(C)Oc3c(C)c(O)c4c(O)c(c(/C=N/N5CCN(C)CC5)c(O)c4c3C2=O)NC(=O)/C(C)=C\C=C\[C@H](C)[C@H](O)[C@@H](C)[C@@H](O)[C@@H](C)[C@H](OC(C)=O)[C@@H]1C [RIFAMPIN] | 0.2 µg/mL (≈ 0.243 µM) | – | – | –

Source: ChEMBL document CHEMBL4000144, “Novel amide and sulphonamide derivatives of 6-(piperazin-1-yl)phenanthridine as potent Mycobacterium tuberculosis H37Rv inhibitors” (Eur J Med Chem, 2015)
